These results are taken from ChEMBL document CHEMBL1147412, “Synthesis and biological activity of new quinoxaline antibiotics of echinomycin analogues” (Bioorg Med Chem Lett, 2004).

By IC50 is commonly meant the concentration that inhibits the measured activity by half. A low value points to greater potency.

One assay concerns B16. The assay can be described thus: Inhibitory activity against growth of B16 mouse melanoma cell line was determined by MTT assay. The assay is classed as functional, cell-based. The gist of the method: (§1)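 Exponentially growing cells seeded at 2 × 10^4 ~ 5 × 10^4 cells/well in RPMI-1640, drug-treated, then incubated 72 h. MTT (5 mg/mL stock) added, 4 h at 37 °C. Formazan dissolved in DMSO at rt, absorbance read at 540 nm. IC50 from plot of log drug concentration versus growth rate of treated cells.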
For orientation: Tetrazolium dyes change colour on reduction, which living cells bring about.

Another assay deals with BeWo. Put plainly: Inhibitory activity against growth of BeWO placental tumor cell line was determined by MTT assay. It counts as functional, cell-based. The following applies: Homo sapiens. The method, boiled down: as §1
For assay [1], the system named is HT-29. Put plainly: Inhibitory activity against growth of HT-29 colon tumor cell line was determined by MTT assay. The assay is classed as functional, cell-based. As to conditions: Homo sapiens. The method, boiled down:
as §1

In a further assay the test system is PANC-1. The assay can be described thus: Inhibitory activity against growth of PANC-1 tumor cell line was determined by MTT assay. As to conditions: Homo sapiens. It counts as functional, cell-based. The method, boiled down: as §1
The subject of assay [2] is HT-29. Put plainly: Percentage of apoptotic HT-29 cells after 24 H treatment with 10 ug/mL concentration of compound. The assay is classed as functional, Homo sapiens. The method, boiled down: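 HT-29 cells exposed to compound at 10 μg/mL for 24 h. Apoptotic cell percentage measured by flow cytometry (FACScan). Mean ± SEM of at least three separate experiments.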

Converted amounts (≈) assume the structure as drawn.

Regarding `CC(C)[C@@H]1NC(=O)[C@@H]2CSCSC[C@H](NC(=O)[C@H](C)NC(=O)[C@H](NC(=O)c3cnc4ccccc4n3)COC1=O)C(=O)N[C@@H](C(C)C)C(=O)OC[C@@H](NC(=O)c1cnc3ccccc3n1)C(=O)N[C@@H](C)C(=O)N2`, the IC50 in the assay with B16, with BeWo, with HT-29 [1] and in the assay with PANC-1 was > 20 µg/mL in each case.
With `CC(C)[C@H]1C(=O)OC[C@@H](NC(=O)c2cnc3ccccc3n2)C(=O)N[C@@H](C)C(=O)N(C)[C@H]2CSCSC[C@@H](C(=O)N1C)N(C)C(=O)[C@H](C)NC(=O)[C@H](NC(=O)c1cnc3ccccc3n1)COC(=O)[C@H](C(C)C)N(C)C2=O`, the IC50 in the assay with B16 came out at 1.4 µg/mL (≈ 1.27 µM); with BeWo it was 2.7 µg/mL (≈ 2.45 µM); in the assay on HT-29 [1] it was 5 µg/mL (≈ 4.54 µM); with PANC-1, 4 µg/mL (≈ 3.63 µM). In addition, in the assay on HT-29 [2], the Apoptotic cells turned out to be 28.9%.
The matching figures for `CS[C@H]1SC[C@H]2C(=O)N(C)[C@@H](C(C)C)C(=O)OC[C@@H](NC(=O)c3cnc4ccccc4n3)C(=O)N[C@@H](C)C(=O)N(C)[C@@H]1C(=O)N(C)[C@@H](C(C)C)C(=O)OC[C@@H](NC(=O)c1cnc3ccccc3n1)C(=O)N[C@@H](C)C(=O)N2C` [ECHINOMYCIN]: 0.4 µg/mL (≈ 0.363 µM), 1 µg/mL (≈ 0.908 µM), 2.2 µg/mL (≈ 2 µM), 1.8 µg/mL (≈ 1.63 µM) and 47.5%.
For `CC(C)[C@H]1C(=O)OC[C@@H](NC(=O)c2cnc3ccccc3n2)C(=O)N[C@@H](C)C(=O)N(C)[C@H]2CSC[S+]([O-])C[C@@H](C(=O)N1C)N(C)C(=O)[C@H](C)NC(=O)[C@H](NC(=O)c1cnc3ccccc3n1)COC(=O)[C@H](C(C)C)N(C)C2=O` (stereo not given in full), the IC50 with B16, with BeWo, with HT-29 [1] and with PANC-1 was > 20 µg/mL in each case.
As for `CC(C)[C@@H]1NC(=O)[C@@H]2CS(=O)(=O)CS(=O)(=O)C[C@H](NC(=O)[C@H](C)NC(=O)[C@H](NC(=O)c3cnc4ccccc4n3)COC1=O)C(=O)N[C@@H](C(C)C)C(=O)OC[C@@H](NC(=O)c1cnc3ccccc3n1)C(=O)N[C@@H](C)C(=O)N2`, the IC50 with B16, in the assay with BeWo, in the assay with HT-29 [1] and in the assay on PANC-1 was > 20 µg/mL each time.
For the compound `CC(C)[C@H]1C(=O)OC[C@@H](NC(=O)c2cnc3ccccc3n2)C(=O)N[C@@H](C)C(=O)N(C)[C@H]2C[S+]([O-])C[S+]([O-])C[C@@H](C(=O)N1C)N(C)C(=O)[C@H](C)NC(=O)[C@H](NC(=O)c1cnc3ccccc3n1)COC(=O)[C@H](C(C)C)N(C)C2=O` (stereo not given in full), the IC50 in the assay with B16, with BeWo, in the assay with HT-29 [1] and in the assay on PANC-1 was > 20 µg/mL throughout.
For the compound `CC(C)[C@H]1C(=O)OC[C@@H](NC(=O)c2cnc3ccccc3n2)C(=O)N[C@@H](C)C(=O)N(C)[C@H]2CS(=O)(=O)CS(=O)(=O)C[C@@H](C(=O)N1C)N(C)C(=O)[C@H](C)NC(=O)[C@H](NC(=O)c1cnc3ccccc3n1)COC(=O)[C@H](C(C)C)N(C)C2=O`, the IC50 with B16, in the assay on BeWo, in the assay on HT-29 [1] and in the assay with PANC-1 was > 20 µg/mL in each case.
